Data reported in ChEMBL document CHEMBL1123237 (J Med Chem, 1986).

Columns and labels:
Format in all cases: functional, Artery
[1] = test system: Rattus norvegicus; experiment: Baseline mean aortic blood pressure in conscious renal (1clip/2kidney) hypertensive rats at dose 10 mg/kg administered orally.
Procedure, shortened: (§1)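 Oral dosing in rats cannulated for aortic blood pressure monitoring. Only rats with mean aortic pressure >160 mmHg were used; they weighed 280-320 g at cannulation. Rats had free access to standard chow and tap water on a 12-h dark/12-h light cycle. The value is the pre-dose mean aortic pressure, given as mean ± 1 SEM; 3-6 rats per dose.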

[2] = test system: Rattus norvegicus; experiment: Baseline mean aortic blood pressure in conscious renal (1clip/2kidney) hypertensive rats at dose 1 mg/kg administered orally.; procedure, shortened: as §1
[3] = test system: Rattus norvegicus; experiment: Baseline mean aortic blood pressure in conscious renal (1clip/2kidney) hypertensive rats at dose 3 mg/kg administered orally.; procedure, shortened: as §1
[4] = test system: Rattus norvegicus; experiment: Maximum change aortic blood pressure in conscious renal (1clip/2kidney) hypertensive rats at dose 3 mg/kg administered orally at 5 hr.; details: route oral
[5] = test system: Rattus norvegicus; experiment: Maximum change aortic blood pressure in conscious renal (1clip/2kidney) hypertensive rats at dose 1 mg/kg administered orally at 4 hr.; details: route oral
[6] = test system: Rattus norvegicus; experiment: Maximum change aortic blood pressure in conscious renal (1clip/2kidney) hypertensive rats at dose 0.3 mg/kg administered orally at 10 hr.; details: route oral
[7] = test system: Rattus norvegicus; experiment: Baseline mean aortic blood pressure in conscious renal (1clip/2kidney) hypertensive rats at dose 0.3 mg/kg administered orally.; procedure, shortened: as §1
[8] = test system: Rattus norvegicus; experiment: Maximum change aortic blood pressure in conscious renal (1clip/2kidney) hypertensive rats at dose 10 mg/kg administered orally at 5 hr; details: route oral
[9] = test system: Rattus norvegicus; experiment: Maximum change aortic blood pressure in conscious renal (1clip/2kidney) hypertensive rats at dose 10 mg/kg administered orally at 5 hr.; details: route oral
[10] = test system: Rattus norvegicus; experiment: Maximum change aortic blood pressure in conscious renal (1clip/2kidney) hypertensive rats at dose 30 mg/kg administered orally at 9 hr.; details: route oral
[11] = test system: Rattus norvegicus; experiment: Maximum change aortic blood pressure in conscious renal (1clip/2kidney) hypertensive rats at dose 1 mg/kg administered orally at 7 hr.; details: route oral
[12] = test system: Rattus norvegicus; experiment: Baseline mean aortic blood pressure in conscious renal (1clip/2kidney) hypertensive rats at dose 30 mg/kg administered orally.; procedure, shortened: as §1
[13] = test system: Rattus norvegicus; experiment: Maximum change aortic blood pressure in conscious renal (1clip/2kidney) hypertensive rats at dose 3 mg/kg administered orally at 2 hr.; details: route oral
[14] = test system: Rattus norvegicus; experiment: Maximum change aortic blood pressure in conscious renal (1clip/2kidney) hypertensive rats at dose 30 mg/kg administered orally at 10 hr; details: route oral
[15] = test system: Rattus norvegicus; experiment: Maximum change aortic blood pressure in conscious renal (1clip/2kidney) hypertensive rats at dose 30 mg/kg administered orally at 8 hr.; details: route oral
[16] = test system: Rattus norvegicus; experiment: Maximum change aortic blood pressure in conscious renal (1clip/2kidney) hypertensive rats at dose 10 mg/kg administered orally at 10 hr.; details: route oral
[17] = test system: Rattus norvegicus; experiment: Maximum change aortic blood pressure in conscious renal (1clip/2kidney) hypertensive rats at dose 1 mg/kg administered orally at 1 hr; details: route oral
[18] = test system: Rattus norvegicus; experiment: Maximum change aortic blood pressure in conscious renal (1clip/2kidney) hypertensive rats at dose 1 mg/kg administered orally at 10 hr; details: route oral
[19] = test system: Rattus norvegicus; experiment: Baseline mean aortic blood pressure in conscious renal (1clip/2kidney) hypertensive rats at dose 1 mg/kg administered orally; details: route oral; procedure, shortened: as §1
[20] = test system: Rattus norvegicus; experiment: Baseline mean aortic blood pressure in conscious renal (1clip/2kidney) hypertensive rats at dose 30 mg/kg administered orally; details: route oral; procedure, shortened: as §1
[21] = test system: Rattus norvegicus; experiment: Maximum change aortic blood pressure in conscious renal (1clip/2kidney) hypertensive rats at dose 0.3 mg/kg administered orally at 5 hr.; details: route oral
[22] = test system: Rattus norvegicus; experiment: Maximum change aortic blood pressure in conscious renal (1clip/2kidney) hypertensive rats at dose 1 mg/kg administered orally at 8 hr.; details: route oral
[23] = test system: Rattus norvegicus; experiment: Maximum change aortic blood pressure in conscious renal (1clip/2kidney) hypertensive rats at dose 10 mg/kg administered orally at 4 hr.; details: route oral
[24] = test system: Rattus norvegicus; experiment: Maximum change aortic blood pressure in conscious renal (1clip/2kidney) hypertensive rats at dose 3 mg/kg administered orally at 8 hr.; details: route oral
[25] = test system: Rattus norvegicus; experiment: Maximum change aortic blood pressure in conscious renal (1clip/2kidney) hypertensive rats at dose 10 mg/kg administered orally at 6 hr.; details: route oral
[26] = test system: Rattus norvegicus; experiment: Maximum change aortic blood pressure in conscious renal (1clip/2kidney) hypertensive rats at dose 30 mg/kg administered orally; details: route oral
[27] = test system: Rattus norvegicus; experiment: Maximum change aortic blood pressure in conscious renal (1clip/2kidney) hypertensive rats at dose 0.3 mg/kg administered orally at 2 hr.; details: route oral
[28] = test system: Rattus norvegicus; experiment: Maximum change aortic blood pressure in conscious renal (1clip/2kidney) hypertensive rats at dose 30 mg/kg administered orally at 6 hr; details: route oral
[29] = test system: Rattus norvegicus; experiment: Maximum change aortic blood pressure in conscious renal (1clip/2kidney) hypertensive rats at dose 1 mg/kg administered orally at 9 hr.; details: route oral
[30] = test system: Rattus norvegicus; experiment: Maximum change aortic blood pressure in conscious renal (1clip/2kidney) hypertensive rats at dose 30 mg/kg administered orally at 6 hr.; details: route oral
[31] = test system: Rattus norvegicus; experiment: Maximum change aortic blood pressure in conscious renal (1clip/2kidney) hypertensive rats at dose 3 mg/kg administered orally at 6 hr.; details: route oral
[32] = test system: Rattus norvegicus; experiment: Maximum change aortic blood pressure in conscious renal (1clip/2kidney) hypertensive rats at dose 1 mg/kg administered orally at 6 hr.; details: route oral

SMILES: CCOC(=O)[C@H](CCc1ccccc1)N[C@@H](C)C(=O)N1Cc2ccccc2C[C@H]1C(=O)O
- MABP [1]: 181 mmHg
- MABP [2]: 196 mmHg
- MABP [3]: 188 mmHg
- MABP [4]: -62 mmHg
- MABP [5]: -54 mmHg
- MABP [6]: -50 mmHg
- MABP [7]: 157 mmHg
- MABP [8]: -87 mmHg

SMILES: C[C@H](N[C@@H](CCc1ccccc1)C(=O)O)C(=O)N1Cc2ccccc2C[C@H]1C(=O)O
- MABP [1]: 199 mmHg
- MABP [2]: 199 mmHg
- MABP [9]: -76 mmHg
- MABP [10]: -89 mmHg
- MABP [3]: 199 mmHg
- MABP [11]: -44 mmHg
- MABP [12]: 192 mmHg
- MABP [13]: -45 mmHg

SMILES: CCOC(=O)[C@@H](CCc1ccccc1)N[C@@H](C)C(=O)N1Cc2ccccc2C[C@H]1C(=O)O
- MABP [14]: -11 mmHg
- MABP [12]: 172 mmHg

SMILES: CCOC(=O)[C@@H](CCc1ccccc1)N[C@@H](C)C(=O)N1Cc2cc(OC)c(OC)cc2C[C@H]1C(=O)O
- MABP [15]: -15 mmHg
- MABP [12]: 177 mmHg

SMILES: CCOC(=O)[C@H](CCc1ccccc1)N[C@@H](C)C(=O)N1Cc2ccccc2C[C@@H]1C(=O)O
- MABP [10]: -20 mmHg
- MABP [12]: 187 mmHg

SMILES: CCOC(=O)[C@H](CCc1ccccc1)N[C@@H](C)C(=O)N1Cc2ccccc2[C@H]1C(=O)O
- MABP [1]: 200 mmHg
- MABP [16]: -80 mmHg

SMILES: CC(CS)C(=O)N1Cc2ccccc2CC1C(=O)O (stereo unspecified)
- MABP [2]: 185 mmHg
- MABP [17]: -45 mmHg

SMILES: CCOC(=O)[C@H](CCc1ccccc1)N[C@@H](C)C(=O)N1Cc2cc(OC)c(OC)cc2C[C@@H]1C(=O)O
- MABP [15]: -16 mmHg
- MABP [12]: 178 mmHg

SMILES: CCOC(=O)C(CCc1ccccc1)NC(C)C(=O)N1Cc2ccccc2CC1C(=O)OCC (stereo unspecified)
- MABP [18]: -69 mmHg
- MABP [19]: 208 mmHg

SMILES: O=C(O)C1c2ccccc2CN1C(=O)CCS (stereo unspecified)
- MABP [14]: -15 mmHg
- MABP [20]: 174 mmHg

SMILES: CCOC(=O)[C@H](CCc1ccccc1)N[C@@H](C)C(=O)N1CCC[C@H]1C(=O)O
- MABP [1]: 199 mmHg
- MABP [2]: 175 mmHg
- MABP [21]: -79 mmHg
- MABP [3]: 200 mmHg
- MABP [4]: -112 mmHg
- MABP [22]: -43 mmHg
- MABP [7]: 201 mmHg
- MABP [23]: -112 mmHg

SMILES: COc1cc2c(cc1OC)CN(C(=O)C(C)NC(CCc1ccccc1)C(=O)O)C(C(=O)O)C2 (stereo unspecified)
- MABP [1]: 199 mmHg
- MABP [2]: 199 mmHg
- MABP [3]: 199 mmHg
- MABP [15]: -107 mmHg
- MABP [22]: -20 mmHg
- MABP [24]: -52 mmHg
- MABP [12]: 181 mmHg
- MABP [25]: -52 mmHg

SMILES: CC(NC(CCc1ccccc1)C(=O)O)C(=O)N1Cc2ccccc2C1C(=O)O (stereo unspecified)
- MABP [3]: 195 mmHg
- MABP [24]: -74 mmHg

SMILES: CC(CS)C(=O)N1Cc2ccccc2C1C(=O)O (racemic)
- MABP [26]: 0 mmHg
- MABP [20]: 165 mmHg

SMILES: C[C@H](CS)C(=O)N1CCC[C@H]1C(=O)O [CAPTOPRIL]
- MABP [27]: -25 mmHg

SMILES: CCOC(=O)C(CCc1ccccc1)N1C(=O)C2Cc3ccccc3CN2C(=O)C1C (stereo unspecified) [DIKETOPIPERAZINE DERIVATIVE OF QUINAPRIL]
- MABP [28]: -28 mmHg
- MABP [20]: 186 mmHg

SMILES: C[C@H](N[C@@H](CCc1ccccc1)C(=O)O)C(=O)N1CCC[C@H]1C(=O)O [ENALAPRILAT ANHYDROUS]
- MABP [1]: 188 mmHg
- MABP [2]: 188 mmHg
- MABP [3]: 188 mmHg
- MABP [29]: -51 mmHg
- MABP [30]: -70 mmHg
- MABP [12]: 176 mmHg
- MABP [13]: -54 mmHg
- MABP [25]: -57 mmHg

SMILES: CCOC(=O)[C@H](CCc1ccccc1)N[C@@H](C)C(=O)N1Cc2cc(OC)c(OC)cc2C[C@H]1C(=O)O [MOEXIPRIL]
- MABP [1]: 205 mmHg
- MABP [2]: 182 mmHg
- MABP [21]: -41 mmHg
- MABP [3]: 179 mmHg
- MABP [7]: 201 mmHg
- MABP [31]: -39 mmHg
- MABP [32]: -43 mmHg
- MABP [25]: -113 mmHg
